{"source": "ChEMBL document CHEMBL5104225", "about": "“Synthesis and structure-activity relationship studies of N-terminal analogues of the lipopeptide antibiotics brevicidine and laterocidine” (RSC Med Chem, 2022)", "key": {"Staphylococcus aureus": {"tested_on": "Staphylococcus aureus", "experiment": "Antibacterial activity against Staphylococcus aureus USA300 assessed as inhibition of bacterial growth incubated for 18 hrs by CLSI protocol based method", "assay_type": "functional", "outline": "(§1)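 Single colonies from blood agar (16 h, 37 °C) grown in TSB at 37 °C, 220 rpm to OD600 ~0.5, then diluted in MHB to 2×10^5 CFU/mL. Mixed with serial MHB dilutions of DMSO stocks in polypropylene plates, sealed, and incubated 18 h at 37 °C, 600 rpm. MIC was taken as the lowest concentration with no visible growth; three technical replicates.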"}, "Pseudomonas aeruginosa": {"tested_on": "Pseudomonas aeruginosa", "experiment": "Antibacterial activity against Pseudomonas aeruginosa PAO1 assessed as inhibition of bacterial growth incubated for 18 hrs by CLSI protocol based method", "assay_type": "functional", "outline": "as §1"}, "Escherichia coli [1]": {"tested_on": "Escherichia coli", "experiment": "Antibacterial activity against Escherichia coli ATCC 25922 assessed as inhibition of bacterial growth incubated for 18 hrs by CLSI protocol based method", "assay_type": "functional", "outline": "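Broth microdilution MIC. Strain streaked from glycerol stock on sheep blood agar (16 h, 37 °C); a colony was grown in TSB at 37 °C, 220 rpm, to OD600 about 0.5. Cells were diluted in MHB to 2×10^5 CFU/mL and added 1:1 to serial dilutions in MHB in polypropylene plates.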"}, "Escherichia coli [2]": {"tested_on": "Escherichia coli", "experiment": "Antibacterial activity against colistin-resistant Escherichia coli ATCC 25922 carrying MCR-1 gene assessed as inhibition of bacterial growth incubated for 18 hrs by CLSI protocol based method", "assay_type": "functional", "outline": "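Broth microdilution MIC. MCR-1 strain grown from glycerol stock in TSB with kanamycin (16 h, 37 °C, 220 rpm), diluted 100-fold in the same medium and grown to OD600 about 0.5. Cells were diluted in MHB to 2×10^5 CFU/mL and added 1:1 to serial dilutions in MHB. Incubated 18 h, 37 °C, 600 rpm; visual lowest no-growth concentration; three technical replicates.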"}, "Klebsiella pneumoniae": {"tested_on": "Klebsiella pneumoniae", "experiment": "Antibacterial activity against Klebsiella pneumoniae ATCC 13883 assessed as inhibition of bacterial growth incubated for 18 hrs by CLSI protocol based method", "assay_type": "functional", "outline": "as §1"}, "Acinetobacter baumannii": {"tested_on": "Acinetobacter baumannii", "experiment": "Antibacterial activity against Acinetobacter baumannii ATCC 17961 assessed as inhibition of bacterial growth incubated for 18 hrs by CLSI protocol based method", "assay_type": "functional", "outline": "as §1"}, "Erythrocyte": {"tested_on": "Erythrocyte", "experiment": "Hemolytic activity in sheep red blood cell assessed as hemolysis at 64 ug/ml incubated for 1 hrs relative to control", "assay_type": "toxicity, cell-based, Ovis aries", "conditions": "at 64 µg/mL", "outline": "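Defibrinated sheep erythrocytes were washed five times in PBS with 0.002% Tween20 and normalized so the positive control read 2.5–3.0 at 415 nm. Cells were mixed with peptide at 64 µg/mL and held 1 h at 37 °C, shaking 500 rpm, then centrifuged. Supernatant A415 was background-corrected against buffer and expressed as % of 0.1% Triton X-100. Run in triplicate.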"}}, "note": "Bridge positions count the residues as written; N and C are the ends. Square brackets hold non-standard residues; d marks the D form. Peptide text beside a SMILES is read from it. * marks the point of attachment. ξ: configuration not given here. Octanoyl(7-Me) = CC(C)CCCCCC(=O)*; Palmitoyl = CCCCCCCCCCCCCCCC(=O)*; Hexanoyl(4ξ-Me) = CCC(C)CCC(=O)*; dOrn = NCCC[C@@H](N)C(=O)O; Octanoyl = CCCCCCCC(=O)*; Orn = NCCC[C@H](N)C(=O)O"}
{"compound": "CCCCCCCC(=O)N[C@H](CC(N)=O)C(=O)N[C@H](Cc1ccc(O)cc1)C(=O)N[C@H](Cc1c[nH]c2ccccc12)C(=O)N[C@H](CCCN)C(=O)N[C@@H](CCCN)C(=O)NCC(=O)N[C@H](CCCN)C(=O)N[C@@H](Cc1c[nH]c2ccccc12)C(=O)N[C@@H]1C(=O)N[C@@H]([C@@H](C)CC)C(=O)NCC(=O)N[C@@H](CO)C(=O)O[C@@H]1C", "note": "(Octanoyl-[dN][dY][dW][dOrn][Orn]G[dOrn]WTIGS; ester 9-C)", "values": [{"measurement": "MIC", "setting": "Staphylococcus aureus", "value": "> 32", "unit": "mg/L"}, {"measurement": "MIC", "setting": "Pseudomonas aeruginosa", "value": 8, "unit": "mg/L"}, {"measurement": "MIC", "setting": "Escherichia coli [1]", "value": 16, "unit": "mg/L"}, {"measurement": "MIC", "setting": "Escherichia coli [2]", "value": 16, "unit": "mg/L"}, {"measurement": "MIC", "setting": "Klebsiella pneumoniae", "value": 16, "unit": "mg/L"}, {"measurement": "MIC", "setting": "Acinetobacter baumannii", "value": 16, "unit": "mg/L"}]}
{"compound": "CCCCCCCC(=O)N[C@H](CO)C(=O)N[C@H](Cc1ccc(O)cc1)C(=O)N[C@H](Cc1c[nH]c2ccccc12)C(=O)N[C@H](CCCN)C(=O)N[C@@H](CCCN)C(=O)NCC(=O)N[C@H](CCCN)C(=O)N[C@@H](Cc1c[nH]c2ccccc12)C(=O)N[C@@H]1C(=O)N[C@@H]([C@@H](C)CC)C(=O)N[C@@H](CC(N)=O)C(=O)NCC(=O)NCC(=O)O[C@@H]1C", "note": "(Octanoyl-[dS][dY][dW][dOrn][Orn]G[dOrn]WTINGG; ester 9-C)", "values": [{"measurement": "MIC", "setting": "Staphylococcus aureus", "value": "> 32", "unit": "mg/L"}, {"measurement": "MIC", "setting": "Pseudomonas aeruginosa", "value": 2, "unit": "mg/L"}, {"measurement": "MIC", "setting": "Escherichia coli [1]", "value": 2, "unit": "mg/L"}, {"measurement": "MIC", "setting": "Escherichia coli [2]", "value": 2, "unit": "mg/L"}, {"measurement": "MIC", "setting": "Klebsiella pneumoniae", "value": 2, "unit": "mg/L"}, {"measurement": "MIC", "setting": "Acinetobacter baumannii", "value": 4, "unit": "mg/L"}]}
{"compound": "CCCCCCCCCCCCCCCC(=O)N[C@H](CO)C(=O)N[C@H](Cc1ccc(O)cc1)C(=O)N[C@H](Cc1c[nH]c2ccccc12)C(=O)N[C@H](CCCN)C(=O)N[C@@H](CCCN)C(=O)NCC(=O)N[C@H](CCCN)C(=O)N[C@@H](Cc1c[nH]c2ccccc12)C(=O)N[C@@H]1C(=O)N[C@@H]([C@@H](C)CC)C(=O)N[C@@H](CC(N)=O)C(=O)NCC(=O)NCC(=O)O[C@@H]1C", "note": "(Palmitoyl-[dS][dY][dW][dOrn][Orn]G[dOrn]WTINGG; ester 9-C)", "values": [{"measurement": "MIC", "setting": "Staphylococcus aureus", "value": 32, "unit": "mg/L"}, {"measurement": "MIC", "setting": "Pseudomonas aeruginosa", "value": 32, "unit": "mg/L"}, {"measurement": "MIC", "setting": "Escherichia coli [1]", "value": 32, "unit": "mg/L"}, {"measurement": "MIC", "setting": "Escherichia coli [2]", "value": 32, "unit": "mg/L"}, {"measurement": "MIC", "setting": "Klebsiella pneumoniae", "value": "> 32", "unit": "mg/L"}, {"measurement": "MIC", "setting": "Acinetobacter baumannii", "value": 4, "unit": "mg/L"}]}
{"compound": "CCC(C)CCC(=O)N[C@H](CC(N)=O)C(=O)N[C@H](Cc1ccc(O)cc1)C(=O)N[C@H](Cc1c[nH]c2ccccc12)C(=O)N[C@H](CCCN)C(=O)N[C@@H](CCCN)C(=O)NCC(=O)N[C@H](CCCN)C(=O)N[C@@H](Cc1c[nH]c2ccccc12)C(=O)N[C@@H]1C(=O)N[C@@H]([C@@H](C)CC)C(=O)NCC(=O)N[C@@H](CO)C(=O)O[C@@H]1C", "note": "(some centres not stated) ({Hexanoyl(4ξ-Me)}-[dN][dY][dW][dOrn][Orn]G[dOrn]WTIGS; ester 9-C)", "values": [{"measurement": "MIC", "setting": "Staphylococcus aureus", "value": "> 32", "unit": "mg/L"}, {"measurement": "MIC", "setting": "Pseudomonas aeruginosa", "value": 8, "unit": "mg/L"}, {"measurement": "MIC", "setting": "Escherichia coli [1]", "value": 4, "unit": "mg/L"}, {"measurement": "MIC", "setting": "Escherichia coli [2]", "value": 4, "unit": "mg/L"}, {"measurement": "MIC", "setting": "Klebsiella pneumoniae", "value": 2, "unit": "mg/L"}, {"measurement": "MIC", "setting": "Acinetobacter baumannii", "value": 4, "unit": "mg/L"}]}
{"compound": "CC[C@H](C)[C@@H]1NC(=O)[C@@H](NC(=O)[C@H](Cc2c[nH]c3ccccc23)NC(=O)[C@@H](CCCN)NC(=O)CNC(=O)[C@H](CCCN)NC(=O)[C@@H](CCCN)NC(=O)[C@@H](Cc2c[nH]c3ccccc23)NC(=O)[C@@H](Cc2ccc(O)cc2)NC(=O)[C@@H](CO)NC(=O)CCCCCC(C)C)[C@@H](C)OC(=O)CNC(=O)CNC(=O)[C@H](CC(N)=O)NC1=O", "note": "({Octanoyl(7-Me)}-[dS][dY][dW][dOrn][Orn]G[dOrn]WTINGG; ester 9-C)", "values": [{"measurement": "MIC", "setting": "Staphylococcus aureus", "value": "> 32", "unit": "mg/L"}, {"measurement": "MIC", "setting": "Pseudomonas aeruginosa", "value": 4, "unit": "mg/L"}, {"measurement": "MIC", "setting": "Escherichia coli [1]", "value": 2, "unit": "mg/L"}, {"measurement": "MIC", "setting": "Escherichia coli [2]", "value": 2, "unit": "mg/L"}, {"measurement": "MIC", "setting": "Klebsiella pneumoniae", "value": 2, "unit": "mg/L"}, {"measurement": "MIC", "setting": "Acinetobacter baumannii", "value": 2, "unit": "mg/L"}]}
{"compound": "COLISTIN [listing 1 of 2 here]", "values": [{"measurement": "Activity", "setting": "Erythrocyte", "value": "< 0.1", "unit": "%"}]}
{"compound": "COLISTIN [listing 2 of 2 here]", "values": [{"measurement": "MIC", "setting": "Staphylococcus aureus", "value": "> 32", "unit": "mg/L"}, {"measurement": "MIC", "setting": "Pseudomonas aeruginosa", "value": 4, "unit": "mg/L"}, {"measurement": "MIC", "setting": "Escherichia coli [1]", "value": 0.5, "unit": "mg/L"}, {"measurement": "MIC", "setting": "Escherichia coli [2]", "value": 8, "unit": "mg/L"}, {"measurement": "MIC", "setting": "Klebsiella pneumoniae", "value": 0.5, "unit": "mg/L"}, {"measurement": "MIC", "setting": "Acinetobacter baumannii", "value": "< 0.25", "unit": "mg/L"}]}
